Test results reported in ChEMBL document CHEMBL1124161, “4-Hydroxy-3-quinolinecarboxamides with antiarthritic and analgesic activities” (J Med Chem, 1988).
Activity calls are given as the source filed them. No cut-off for these calls is given here.

Assays:
Mus musculus [1] = assay: Analgesic activity against acetic acid induced writhing test in mouse administered peroral dose of 25 mg/kg; IA=Inactive; assay type: functional, organism-based; parameters: dose 25 mg/kg
Summary of the method: (§1)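 Female mice (20–22 g), groups of 10, fasted 7 h; drug given orally 30 min before intraperitoneal injection of 0.2 mL 1% aqueous acetic acid. Stretching/writhing movements counted from minute 5 to 20 after irritant.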

Rattus norvegicus [2] = assay: Antiinflammatory activity against carrageenan-induced foot edema in rat after oral administration of 25 mg/kg; IA=Inactive; assay type: functional, organism-based; parameters: dose 25 mg/kg
Rattus norvegicus [3] = assay: Antiarthritis activity against adjuvant-induced arthritis in rats at 25 mg/kg; IA=Inactive; assay type: functional, organism-based; parameters: dose 25 mg/kg
Mus musculus [4] = assay: Analgesic activity against acetic acid induced writhing test in mouse after peroral administration at 100 mg/kg; IA=Inactive
Mus musculus [5] = assay: Analgesic activity against acetic acid induced writhing test in mouse after peroral administration; assay type: functional
Mus musculus [6] = assay: Analgesic activity against acetic acid induced writhing test in mouse after peroral administration; range is (3.2-7.9); assay type: functional; settings: po
Rattus norvegicus [7] = assay: Ulcerogenic effect against intestinal ulcer in rats after oral administration of 500 mg/kg; IA=Inactive; assay type: functional, organism-based; parameters: dose 500 mg/kg
Summary of the method: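 Nonfasted male rats (150–180 g) killed 24 h after oral dosing; intestinal ulcers scored and ulceration index computed from mean ulcer degree times fraction of rats with ulcers ×100; ED100 (index 100) determined graphically.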

Rattus norvegicus [8] = assay: (§2) Ulcerogenic effect against gastric ulcer in rat after oral administration; assay type: functional, Stomach
Summary of the method: (§3)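 Groups of eight female rats (120–150 g), fasted 24 h, dosed orally; killed 7 h later and stomachs scored. Ulceration index = (mean ulcer degree × rats with ulcers / number of rats) × 100, ulcers being scores above 0.5. ED100 (index 100, max 300) read graphically.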

Rattus norvegicus [9] = assay: Antiinflammatory activity against carrageenan-induced foot edema in rat after peroral administration calculated from 4 doses; assay type: functional; settings: po
Summary of the method: (§4)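 Groups of eight male Sprague-Dawley rats (150–180 g) dosed orally at the time of subplantar injection of 0.5 mg carrageenin. Paw volume difference measured before and 5 h after injection. Expressed as ED40, estimated graphically or by Litchfield–Wilcoxon probit analysis.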

[10] = biological target: T1, Polyunsaturated fatty acid 5-lipoxygenase (Rattus norvegicus, UniProt P12527); assay: Inhibition of 5-lipoxygenase from rat peritoneal neutrophils in vitro
T1 sequence (P12527 whole entry): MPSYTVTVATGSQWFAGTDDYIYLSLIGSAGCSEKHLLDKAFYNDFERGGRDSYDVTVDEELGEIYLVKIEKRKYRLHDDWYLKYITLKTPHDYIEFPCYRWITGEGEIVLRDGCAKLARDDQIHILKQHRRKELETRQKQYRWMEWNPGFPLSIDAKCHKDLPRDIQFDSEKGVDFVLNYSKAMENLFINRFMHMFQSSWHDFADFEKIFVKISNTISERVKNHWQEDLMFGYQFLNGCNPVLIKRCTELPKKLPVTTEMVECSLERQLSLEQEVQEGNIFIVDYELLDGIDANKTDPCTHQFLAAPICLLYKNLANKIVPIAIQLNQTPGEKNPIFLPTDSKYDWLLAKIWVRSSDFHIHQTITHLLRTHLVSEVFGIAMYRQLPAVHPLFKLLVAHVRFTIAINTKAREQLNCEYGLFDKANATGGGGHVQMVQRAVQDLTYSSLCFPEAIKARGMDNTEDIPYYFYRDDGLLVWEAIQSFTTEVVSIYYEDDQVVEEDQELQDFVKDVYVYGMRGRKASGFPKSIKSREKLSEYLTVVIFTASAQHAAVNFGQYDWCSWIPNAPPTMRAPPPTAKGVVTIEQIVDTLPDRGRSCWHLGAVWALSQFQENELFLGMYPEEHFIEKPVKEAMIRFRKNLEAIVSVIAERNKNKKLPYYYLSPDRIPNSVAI

Cyclooxygenase = biological target: T2, Cyclooxygenase (Bos taurus, UniProt O62664+O62698); assay: Inhibition of bovine Prostaglandin G/H synthase in seminal vesicle microsomes in vitro
T2 sequence (O62664 whole entry): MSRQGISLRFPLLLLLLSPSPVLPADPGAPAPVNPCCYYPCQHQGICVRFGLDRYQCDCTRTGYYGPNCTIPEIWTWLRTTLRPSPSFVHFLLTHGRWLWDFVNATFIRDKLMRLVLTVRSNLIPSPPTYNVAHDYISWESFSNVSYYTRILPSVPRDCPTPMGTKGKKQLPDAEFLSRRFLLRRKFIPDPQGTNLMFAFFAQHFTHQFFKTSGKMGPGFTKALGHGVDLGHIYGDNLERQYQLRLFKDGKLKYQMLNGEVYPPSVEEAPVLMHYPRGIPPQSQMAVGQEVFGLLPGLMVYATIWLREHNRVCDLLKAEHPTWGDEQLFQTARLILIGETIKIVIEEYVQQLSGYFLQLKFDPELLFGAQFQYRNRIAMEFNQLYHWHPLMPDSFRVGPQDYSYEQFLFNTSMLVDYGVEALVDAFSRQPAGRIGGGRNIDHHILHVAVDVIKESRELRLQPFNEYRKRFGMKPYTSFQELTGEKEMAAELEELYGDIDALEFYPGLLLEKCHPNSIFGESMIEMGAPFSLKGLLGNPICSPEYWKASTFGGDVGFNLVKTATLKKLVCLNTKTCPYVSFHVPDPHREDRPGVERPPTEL
T2 sequence (O62698 whole entry): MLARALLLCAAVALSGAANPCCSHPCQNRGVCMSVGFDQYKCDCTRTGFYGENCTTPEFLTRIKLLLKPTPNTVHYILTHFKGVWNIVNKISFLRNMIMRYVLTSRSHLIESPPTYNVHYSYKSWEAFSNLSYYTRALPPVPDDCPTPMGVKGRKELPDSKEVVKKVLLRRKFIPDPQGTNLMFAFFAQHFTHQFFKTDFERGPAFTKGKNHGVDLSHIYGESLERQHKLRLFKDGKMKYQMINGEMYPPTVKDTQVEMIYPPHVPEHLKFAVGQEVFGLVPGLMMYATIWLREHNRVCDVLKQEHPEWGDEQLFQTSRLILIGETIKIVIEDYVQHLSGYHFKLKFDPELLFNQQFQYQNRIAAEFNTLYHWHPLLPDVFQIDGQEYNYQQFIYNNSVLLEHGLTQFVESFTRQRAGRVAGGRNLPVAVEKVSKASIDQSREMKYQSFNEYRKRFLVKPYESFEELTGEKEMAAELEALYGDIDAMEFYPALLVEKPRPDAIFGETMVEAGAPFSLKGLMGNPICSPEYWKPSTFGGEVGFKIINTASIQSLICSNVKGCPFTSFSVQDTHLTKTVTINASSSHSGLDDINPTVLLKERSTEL

Mus musculus [11] = assay: Analgesic activity against acetic acid induced writhing test in mouse after peroral administration at 100 mg/kg; IA=Inactive; assay type: functional, organism-based; parameters: dose 100 mg/kg; summary of the method: as §1
Rattus norvegicus [12] = assay: Anti-arthritis activity against adjuvant-induced arthritis in rats after peroral administration; assay type: functional; settings: Rattus norvegicus, po; read-out: ED50
Summary of the method: (§5)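 Groups of five male Lewis rats, 40–50 days old, given intraplantar injection in right hind paw of 0.6 mg Mycobacterium butyricum in 0.1 mL Bayol 55. Drug given in food from adjuvant day to day 17. Injected and noninjected hind paw volumes measured day 17 against normal controls. ED50 by least-squares curve fitting or Litchfield–Wilcoxon probit.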

Rattus norvegicus [13] = assay: as §2; assay type: functional; settings: Stomach; summary of the method: as §3
Rattus norvegicus [14] = assay: Antiinflammatory activity against carrageenan-induced foot edema in rat after peroral administration calculated from at least four doses
Mus musculus [15] = assay: Analgesic activity against acetic acid induced writhing test in mouse after peroral administration of 100 mg/kg; IA=Inactive; assay type: functional, organism-based; parameters: dose 100 mg/kg; summary of the method: as §1
Rattus norvegicus [16] = assay: Antiinflammatory activity against carrageenan-induced foot edema in rat after peroral administration of 100 mg/kg; IA=Inactive; assay type: functional, organism-based; parameters: dose 100 mg/kg
Rattus norvegicus [17] = assay: Antiinflammatory activity against carrageenan-induced foot edema in rat after peroral administration of 300 mg/kg; IA=Inactive; assay type: functional, organism-based; parameters: dose 300 mg/kg
Rattus norvegicus [18] = assay: Antiarthritis activity against adjuvant-induced arthritis in rats after peroral administration at 15 mg/kg; IA=Inactive; assay type: functional, organism-based; parameters: dose 15 mg/kg; summary of the method: as §5
Rattus norvegicus [19] = assay: Antiinflammatory activity against carrageenan-induced foot edema after peroral administration in rat; assay type: functional; settings: po; summary of the method: as §4
Mus musculus [20] = assay: Analgesic activity against acetic acid induced writhing test in mouse administered po at 100 mg/kg; IA=Inactive; assay type: functional, organism-based; parameters: dose 100 mg/kg; summary of the method: as §1
Rattus norvegicus [21] = assay: Antiinflammatory activity against carrageenan-induced foot edema in rat administered po at 100 mg/kg; IA=Inactive; assay type: functional, organism-based; parameters: dose 100 mg/kg
Rattus norvegicus [22] = assay: Antiarthritis activity against adjuvant-induced arthritis in rats administered po at 10 mg/kg; IA= Inactive; assay type: functional, organism-based; parameters: dose 10 mg/kg
[23] = Mus musculus, po, read-out: ED50

With `C=Cc1nc2c(C(F)(F)F)cccc2c(O)c1C(=O)Nc1nccs1` the ED50 (Mus musculus [1]) was “inactive” and the ED50 (Rattus norvegicus [2]) was “inactive”.

`O=C(Nc1nccs1)c1c(CO)nc2c(C(F)(F)F)cccc2c1O` was tested, and the ED50 (Rattus norvegicus [3]) was “inactive” and the ED50 (Mus musculus [4]) was “inactive”.

With `O=C(Nc1nccs1)c1cnc2c(C(F)(F)F)cccc2c1O` the ED50 (Mus musculus [5]; [23]) was 5 mg/kg, the ED50 (Mus musculus [6]) was 5 mg/kg and the ED100 (Rattus norvegicus [7]) was “inactive”. For the same compound, the ED100 (Rattus norvegicus [8]) was over 500 mg/kg, the ED40 (Rattus norvegicus [9]) was over 100 mg/kg and the IC50 [10] was 35 µM. For the same compound, the IC50 (Cyclooxygenase) was 2.8 µM.

`CC(=O)OC(c1nc2c(C(F)(F)F)cccc2c(O)c1C(=O)Nc1ccccn1)C(C)C` (configuration not stated) was tested, and the ED50 (Mus musculus [11]) was “inactive” and the ED50 (Rattus norvegicus [12]) was at least 5 mg/kg.

With `O=C(Nc1nccs1)c1c(C(F)(F)F)nc2c(C(F)(F)F)cccc2c1O` the ED50 (Mus musculus [5]) was 0.5 mg/kg, the ED50 (Mus musculus [5]; [23]) was 0.5 mg/kg and the ED50 (Rattus norvegicus [12]) was 3.8 mg/kg. It also gave an ED100 (Rattus norvegicus [13]) of 15 mg/kg, an IC50 [10] of 3 µM and an IC50 (Cyclooxygenase) of 0.4 µM. For the same compound, the ED40 (Rattus norvegicus [14]) was 3.5 mg/kg.

With `Cn1ccnc1NC(=O)c1c(C(F)(F)F)nc2c(C(F)(F)F)cccc2c1O` the ED50 (Mus musculus [15]) was “inactive” and the ED50 (Rattus norvegicus [16]) was “inactive”.

In the case of `O=C(Nc1nccs1)c1cnc2cc(Cl)ccc2c1O`, the ED50 (Mus musculus [5]; [23]) is reported as over 100 mg/kg and the ED50 (Rattus norvegicus [17]) is reported as “inactive”.

With `C[C@@H](N)c1nc2c(C(F)(F)F)cccc2c(O)c1C(=O)Nc1nccs1` the ED50 (Mus musculus [5]; [23]) was over 100 mg/kg and the ED50 (Rattus norvegicus [18]) was “inactive”.

`CCCCC(O)c1nc2c(C(F)(F)F)cccc2c(O)c1C(=O)Nc1nccs1` (configuration not stated) gave an ED50 (Mus musculus [5]; [23]) of at least 100 mg/kg, an ED50 (Rattus norvegicus [12]) of over 20 mg/kg and an ED40 (Rattus norvegicus [19]) of over 100 mg/kg.

`O=C(Nc1nccs1)c1c(C(O)c2ccccc2)nc2c(C(F)(F)F)cccc2c1O` (configuration not stated) was tested, and the ED50 (Mus musculus [20]) was “inactive”, the ED40 (Rattus norvegicus [21]) was “inactive” and the ED50 (Rattus norvegicus [22]) was “inactive”.
